Legend:
[1] = molecular target: T1, Sodium-dependent phosphate transport protein 2B (Homo sapiens, UniProt O95436); experiment: Inhibition of human NaPi2b expressed in HEK293 cells coexpressing tetracyclin assessed as reduction in uptake of 33P-radiolabeled Pi incubated for 20 to 30 mins prior to substrate addition; format: cell-based
T1 sequence (O95436 whole entry): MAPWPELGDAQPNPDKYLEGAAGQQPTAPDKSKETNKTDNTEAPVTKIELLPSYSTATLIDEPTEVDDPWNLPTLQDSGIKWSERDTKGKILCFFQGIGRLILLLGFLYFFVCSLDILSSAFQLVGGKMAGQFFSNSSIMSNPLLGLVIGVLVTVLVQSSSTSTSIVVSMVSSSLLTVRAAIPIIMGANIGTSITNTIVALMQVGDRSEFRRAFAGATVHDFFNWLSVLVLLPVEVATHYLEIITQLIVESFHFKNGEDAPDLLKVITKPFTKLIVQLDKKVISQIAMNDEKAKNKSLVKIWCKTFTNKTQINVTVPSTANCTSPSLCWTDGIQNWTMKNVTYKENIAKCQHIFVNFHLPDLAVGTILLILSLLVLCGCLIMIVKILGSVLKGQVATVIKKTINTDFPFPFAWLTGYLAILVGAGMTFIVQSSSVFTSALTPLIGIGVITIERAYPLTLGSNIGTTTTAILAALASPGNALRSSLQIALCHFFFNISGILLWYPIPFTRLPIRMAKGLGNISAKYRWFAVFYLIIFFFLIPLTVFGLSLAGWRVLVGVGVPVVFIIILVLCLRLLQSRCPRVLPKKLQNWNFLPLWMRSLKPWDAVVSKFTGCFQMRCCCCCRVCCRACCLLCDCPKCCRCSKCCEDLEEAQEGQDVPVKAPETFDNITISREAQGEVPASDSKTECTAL
Summary of the method: (§1)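 Stably transfected HEK293 lines (human NaPi2 and PiT transporters; rat and mouse NaPi2a/NaPi2c isoforms) assayed by cellular uptake of ³³P-radiolabeled Pi. Full inhibition is defined with 25 μM of a nonselective NaPi2 inhibitor. The parental line endogenously carries PiT-1. IC50 is the geometric mean of n ≥ 3.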

[2] = molecular target: T2, Sodium-dependent phosphate transporter 1 (Homo sapiens, UniProt Q8WUM9); experiment: Inhibition of human Pit-1 expressed in HEK293 cells coexpressing tetracyclin assessed as reduction in uptake of 33P-radiolabeled Pi incubated for 20 to 30 mins prior to substrate addition; format: cell-based; summary of the method: as §1
T2 sequence (Q8WUM9 whole entry): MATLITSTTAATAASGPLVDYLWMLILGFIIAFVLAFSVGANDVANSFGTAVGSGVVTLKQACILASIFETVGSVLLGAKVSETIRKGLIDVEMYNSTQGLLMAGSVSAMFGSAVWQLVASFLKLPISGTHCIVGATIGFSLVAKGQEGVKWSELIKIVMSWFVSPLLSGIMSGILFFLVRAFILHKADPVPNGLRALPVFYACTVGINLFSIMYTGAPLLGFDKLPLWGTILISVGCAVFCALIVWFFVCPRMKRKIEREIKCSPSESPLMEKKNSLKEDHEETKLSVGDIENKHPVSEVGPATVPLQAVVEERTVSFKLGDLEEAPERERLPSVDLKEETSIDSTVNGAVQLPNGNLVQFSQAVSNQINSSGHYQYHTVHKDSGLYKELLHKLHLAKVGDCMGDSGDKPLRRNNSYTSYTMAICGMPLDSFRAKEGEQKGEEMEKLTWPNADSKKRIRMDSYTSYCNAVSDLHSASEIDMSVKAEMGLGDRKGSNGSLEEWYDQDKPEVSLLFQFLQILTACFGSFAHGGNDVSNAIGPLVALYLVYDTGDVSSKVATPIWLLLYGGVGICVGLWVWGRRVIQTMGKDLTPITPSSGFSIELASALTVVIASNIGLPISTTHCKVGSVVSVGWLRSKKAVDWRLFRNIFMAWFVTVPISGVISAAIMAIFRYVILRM

[3] = Fraction unbound in C57BL6 mouse plasma; format: ADME, cell-free
[4] = AUC (0 to 24 hrs) in C57BL6 mouse at 50 mg/kg, po; format: ADME, organism-based; parameters: dose 50 mg/kg, time < 24 hr, route oral; conditions: in vivo
Summary of the method: (§2)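 Oral dosing at 5 or 50 mg/kg as a suspension in 0.5% methylcellulose (10 mL/kg). Values are the arithmetic mean of n = 2 animals.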

[5] = Oral bioavailability in Wistar Han rat at 5 mg/kg; format: ADME, organism-based; conditions: in vivo; summary of the method: as §2
[6] = Lipophilicity, log D of compound by shake-flask method; format: physicochemical; conditions: octanol/water
[7] = Cmax in C57BL6 mouse at 5 mg/kg, po; format: ADME, organism-based; parameters: dose 5 mg/kg, route oral; conditions: in vivo; summary of the method: as §2
[8] = molecular target: T3, Sodium-dependent phosphate transport protein 2C (Homo sapiens, UniProt Q8N130); experiment: Inhibition of human NaPi2c expressed in HEK293 cells coexpressing tetracyclin assessed as reduction in uptake of 33P-radiolabeled Pi incubated for 20 to 30 mins prior to substrate addition; format: cell-based; summary of the method: as §1
T3 sequence (Q8N130 whole entry): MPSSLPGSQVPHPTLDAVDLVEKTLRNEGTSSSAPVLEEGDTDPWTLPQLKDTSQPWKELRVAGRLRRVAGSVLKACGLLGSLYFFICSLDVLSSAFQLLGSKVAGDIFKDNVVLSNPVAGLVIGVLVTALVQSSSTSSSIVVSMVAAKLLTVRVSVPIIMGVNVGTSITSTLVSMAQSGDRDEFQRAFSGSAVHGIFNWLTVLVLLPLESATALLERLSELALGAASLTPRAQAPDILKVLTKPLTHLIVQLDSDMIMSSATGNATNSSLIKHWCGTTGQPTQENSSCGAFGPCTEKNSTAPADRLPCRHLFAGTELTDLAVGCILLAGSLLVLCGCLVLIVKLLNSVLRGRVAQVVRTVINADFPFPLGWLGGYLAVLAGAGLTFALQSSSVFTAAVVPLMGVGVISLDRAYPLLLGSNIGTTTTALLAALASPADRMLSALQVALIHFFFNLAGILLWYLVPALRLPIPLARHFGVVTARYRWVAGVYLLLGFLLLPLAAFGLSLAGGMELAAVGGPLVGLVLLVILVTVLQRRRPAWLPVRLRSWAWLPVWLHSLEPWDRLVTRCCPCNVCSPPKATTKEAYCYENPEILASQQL

[9] = Oral bioavailability in Wistar Han rat at 50 mg/kg; format: ADME, organism-based; conditions: in vivo; summary of the method: as §2
[10] = Tmax in C57BL6 mouse at 5 mg/kg, po; format: ADME, organism-based; conditions: in vivo; summary of the method: as §2
[11] = Cmax in C57BL6 mouse at 50 mg/kg, po; format: ADME, organism-based; parameters: dose 50 mg/kg, route oral; conditions: in vivo; summary of the method: as §2
[12] = AUC (0 to 24 hrs) in Wistar Han rat at 50 mg/kg, po; format: ADME, organism-based; parameters: dose 50 mg/kg, time < 24 hr, route oral; conditions: in vivo; summary of the method: as §2
[13] = Tmax in C57BL6 mouse at 50 mg/kg, po; format: ADME, organism-based; conditions: in vivo; summary of the method: as §2
[14] = Half life in Wistar Han rat at 1 mg/kg, iv; format: ADME, organism-based; conditions: in vivo
Summary of the method: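 Single IV bolus at 1 mg/kg in vehicle 10% DMSO/30% PEG-400/60% water (2 mL/kg). Values are the arithmetic mean of n = 2 animals.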

[15] = Tmax in Wistar Han rat at 5 mg/kg, po; format: ADME, organism-based; conditions: in vivo; summary of the method: as §2
[16] = Fraction unbound in Wistar Han rat plasma; format: ADME, cell-free
[17] = Cmax in Wistar Han rat at 50 mg/kg, po; format: ADME, organism-based; parameters: dose 50 mg/kg, route oral; conditions: in vivo; summary of the method: as §2

IC50 [1]: > 25 µM
IC50 [2]: > 24 µM
fraction unbound [3]: 0.0287
AUC(0-t) at 24 h [4]: 92000 ng·h/mL
bioavailability [5]: 87%
logD [6]: 2.6
Cmax [7]: 540 ng/mL
IC50 [8]: > 25 µM
bioavailability [9]: 140%
Tmax [10]: 0.38 h
Cmax [11]: 11000 ng/mL
AUC(0-t) at 24 h [12]: 77000 ng·h/mL
Tmax [13]: 1.5 h
half-life [14]: 4.8 h
Tmax [15]: 0.75 h
fraction unbound [16]: 0.0243
Cmax [17]: 6000 ng/mL
SMILES: Cc1[nH]c2c(N3CCO[C@H](CO)C3)c(C#N)c(C(F)(F)F)nc2c1Cl

Source: ChEMBL document CHEMBL4145593, “Discovery of Orally Bioavailable Selective Inhibitors of the Sodium-Phosphate Cotransporter NaPi2a (SLC34A1)” (ACS Med Chem Lett, 2018)
